ChEMBL document CHEMBL3044962, “Characterization of the antifungal activity on Botrytis cinerea of the natural diterpenoids kaurenoic acid and 3beta-hydroxy-kaurenoic acid” (2004)
The source made the active and inactive calls. The rule behind the calls is not given here.

Columns and labels:
Botrytis cinerea [1] = experiment: Antifungal activity against Botryotinia fuckeliana grown assessed as induction of production of laccase after 10 days relative to control; type: functional
In short: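 Mycelium pregrown 3 days at 22 °C in malt-yeast liquid, ground with glass beads and transferred to minimum medium with 1% pectin plus diterpenoid at 40 µg/mL. Culture filtrate taken at day 10. Laccase read with 0.1 mM syringaldazine in 50 mM sodium phosphate pH 6.0, 15 min at 22 °C, A530. 1 U = 0.1 absorbance increase per min. ≥5 experiments, ANOVA/LSD.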

Botrytis cinerea [2] = experiment: Antifungal activity against Botryotinia fuckeliana assessed as reduction in mycelial growth rate at 40 to 160 ug/ml up to 9 days (reference value: 1.82 cm/day); type: functional
Botrytis cinerea [3] = experiment: Antifungal activity against Botryotinia fuckeliana inoculated in tomato leaf assessed as reduction in lesion area at 40 ug/ml after 4 days (Rvb =9.7 +/- 1.8 mm2 ); type: functional
Botrytis cinerea [4] = experiment: Antifungal activity against Botryotinia fuckeliana grown in malt-yeast extract medium assessed as inhibition of mycelial growth at 40 to 160 ug/ml; type: functional
In short: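 Strain G29 conidia at final 3 × 10^5 conidia/mL in malt-yeast extract medium or liquid minimum medium with 1% glucose. Diterpenoids added from methanol at final 40 µg/mL, methanol evaporated before inoculation. Grown in dark at 22 °C for 5 days. Mycelial wet weight gives % inhibition relative to methanol control. ≥5 independent experiments, mean ± SD.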

Botrytis cinerea [5] = experiment: Antifungal activity against Botryotinia fuckeliana assessed as inhibition of mycelial growth at 40 to 160 ug/ml up to 7 days; type: functional, organism-based
Botrytis cinerea [6] = experiment: Antifungal activity against Botryotinia fuckeliana grown assessed as induction of production of p-nitrophenyl butyrate esterase after 20 days relative to control; type: functional
In short: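 Ground pregrown mycelium (3 days, malt-yeast, 22 °C) moved to minimum medium with 1% cutin or 1% pectin plus diterpenoid at 40 µg/mL, 22 °C. Filtrates sampled over 30 days. Esterase measured with 0.62 mM p-nitrophenylbutyrate in 100 mM sodium phosphate pH 8.0 with Triton X-100, 10 min at 22 °C, A405. 1 U releases 1 µmol p-nitrophenol/min.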

Botrytis cinerea [7] = experiment: Antifungal activity against Botryotinia fuckeliana assessed as inhibition of mycelial growth at 40 to 160 ug/ml up to 6 days; type: functional, organism-based
Botrytis cinerea [8] = experiment: Antifungal activity against Botryotinia fuckeliana grown assessed as membrane leakage measuring efflux of phosphorus at 100 ug/ml after 6 hr by ICP-OES analysis; type: functional, organism-based
In short: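 Pregrown mycelia held in 5 mM Tris-HCl pH 7.0 with diterpenoid at final 100 µg/mL (or methanol control) at 22 °C for 6 or 24 h. Phosphorus in the bathing medium measured by ICP-OES. Saponins (100 mg/mL in 10 mM sodium acetate pH 4.5, 6 h) served as positive control. ≥5 experiments, mean ± SD, ANOVA with LSD (P ≤ 0.05).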

For `C=C1C[C@@]23CC[C@H]4[C@@](C)(CCC[C@@]4(C)C(=O)O)[C@@H]2CC[C@@H]1C3` [KAURENOIC ACID], the Activity (Botrytis cinerea [1]) was “Active”, the GI (Botrytis cinerea [2]) was 1.49 cm/day and the Activity (Botrytis cinerea [3]) was 7.5 mm2. The “growth inhibition (GI)” value (Botrytis cinerea [4]) was “inactive”, the “growth inhibition (GI)” value (Botrytis cinerea [5]) was “Active” and the Ratio (Botrytis cinerea [6]) was 2. The “growth inhibition (GI)” value (Botrytis cinerea [7]) was “Active” and the Activity (Botrytis cinerea [8]) was “Active”.
